# Assays:
# [1] = system: Staphylococcus epidermidis; assay: Antibacterial activity against methicillin-sensitive Staphylococcus epidermidis strains 15 1 to 4 assessed as reduction in bacterial growth incubated for 18 to 20 hrs by CLSI based microdilution method; assay type: functional; settings: time 18-20 hrs
# Procedure, shortened: (§1)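 Broth microdilution per CLSI. Compounds dissolved in DMSO (levofloxacin and meropenem in water) as 64 μg/mL stock, then serial twofold dilutions in broth giving 64 to 0.008 μg/mL. […] Clinical isolates tested as several strains per group; racemic GP-1 served as positive control; values given as MIC ranges.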
# Staphylococcus aureus [2] = assay: Antibacterial activity against methicillin-sensitive Staphylococcus aureus strains 15 1 to 4 assessed as reduction in bacterial growth incubated for 18 to 20 hrs by CLSI based microdilution method; assay type: functional; settings: time 18-20 hrs; procedure, shortened: as §1
# Escherichia coli [3] = assay: Antibacterial activity against ESBL-producing Escherichia coli ATCC 35218 strains 15 1 to 3 assessed as reduction in bacterial growth incubated for 18 to 20 hrs by CLSI based microdilution method; assay type: functional; settings: time 18-20 hrs
# Procedure, shortened: (§2)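 CLSI broth microdilution. Compounds in DMSO (levofloxacin and meropenem in water), serial twofold dilutions in broth, 64 to 0.008 μg/mL. […] Results reported as MIC ranges across strains.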
# Pseudomonas aeruginosa [4] = assay: Antibacterial activity against multidrug resistant Pseudomonas aeruginosa strains 15 1 to 3 assessed as reduction in bacterial growth incubated for 18 to 20 hrs by CLSI based microdilution method; assay type: functional; settings: time 18-20 hrs; procedure, shortened: as §1
# [5] = system: Staphylococcus epidermidis; assay: Antibacterial activity against methicillin-resistant Staphylococcus epidermidis strains 15 1 to 4 assessed as reduction in bacterial growth incubated for 18 to 20 hrs by CLSI based microdilution method; assay type: functional; settings: time 18-20 hrs; procedure, shortened: as §1
# Staphylococcus aureus [6] = assay: Antibacterial activity against methicillin-resistant Staphylococcus aureus strains 15 1 to 4 assessed as reduction in bacterial growth incubated for 18 to 20 hrs by CLSI based microdilution method; assay type: functional; settings: time 18-20 hrs; procedure, shortened: as §1
# Escherichia coli [7] = assay: Antibacterial activity against Escherichia coli ATCC 35218 strains 15 1 to 3 assessed as reduction in bacterial growth incubated for 18 to 20 hrs by CLSI based microdilution method; assay type: functional; settings: time 18-20 hrs; procedure, shortened: as §2
# [8] = Volume of distribution at the steady state in Sprague-Dawley rat at 4 mg/kg, iv measured upto 24 hrs by LC-MS/MS analysis; assay type: ADME, organism-based; settings: in vivo, read-out: Vdss
# Procedure, shortened: (§3)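 Male Sprague-Dawley rats, n = 3 per group, single intravenous dose. For 4 mg/kg: 180–280 g rats, vehicle 5% DMSO + 5% EtOH + 40% PEG300 + 50% saline, blood from the retrobulbar vein at 0.05–24 h. For 5 and 20 mg/kg: 180–300 g rats, vehicle 5% DMSO + 5% solutol + 90% saline, sampled at 0.083–24 h. Plasma quantified by LC/MS/MS. Parameters from mean plasma concentration by noncompartmental analysis; values are mean ± standard deviation.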
# Pseudomonas aeruginosa [9] = assay: Antibacterial activity against IMP4-producing multidrug resistant Pseudomonas aeruginosa assessed as reduction in bacterial growth incubated for 18 to 20 hrs by CLSI based microdilution method; assay type: functional; settings: time 18-20 hrs; procedure, shortened: as §1
# Klebsiella pneumoniae [10] = assay: Antibacterial activity agains wild type Klebsiella pneumoniae ATCC BAA-1705 assessed as reduction in bacterial growth incubated for 18 to 20 hrs by CLSI based microdilution method; assay type: functional; settings: time 18-20 hrs; procedure, shortened: as §2
# Escherichia coli [11] = assay: Antibacterial activity against ESBL-producing multidrug resistant Escherichia coli assessed as reduction in bacterial growth incubated for 18 to 20 hrs by CLSI based microdilution method; assay type: functional; settings: time 18-20 hrs; procedure, shortened: as §1
# [12] = Elimination half life in Sprague-Dawley rat at 4 mg/kg, iv measured upto 24 hrs by LC-MS/MS analysis; assay type: ADME, organism-based; settings: in vivo, read-out: beta t1/2 (converted); procedure, shortened: as §3
# Acinetobacter baumannii [13] = assay: Antibacterial activity against wild type Acinetobacter baumannii NCTC 13304 assessed as reduction in bacterial growth incubated for 18 to 20 hrs by CLSI based microdilution method; assay type: functional; settings: time 18-20 hrs; procedure, shortened: as §1
# Escherichia coli [14] = assay: Antibacterial activity against multidrug resistant wild type Escherichia coli ATCC BAA-2340 assessed as reduction in bacterial growth incubated for 18 to 20 hrs by CLSI based microdilution method; assay type: functional; settings: time 18-20 hrs; procedure, shortened: as §1
# [15] = target: Voltage-gated inwardly rectifying potassium channel KCNH2 (Homo sapiens, UniProt Q12809); assay: Inhibition of hERG potassium channel assessed as […] at -80 mV holding potential incubated for 120 seconds by whole cell-automated voltage clamp analysis assay; assay type: toxicity
# Procedure, shortened: (§4)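 Automated whole-cell patch clamp, holding potential −80 mV. Voltage protocol applied every 20 s. Baseline set with external solution containing 0.1% DMSO and stabilised 3 min. Compound applied until steady state, at least 3 min, then washout. Maximum tested concentration 40 μM, or 3 μM for cisapride as positive control.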
# [16] = Metabolic stability in rat liver microsome assessed as intrinsic clearance at 0.1 uM in presence of NADPH incubated upto 60 mins by LC-MS/MS analysis; assay type: ADME; settings: microsomes, 1 h
# Procedure, shortened: (§5)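 Compound at 0.1 μM final, in 0.01% DMSO with 0.005% BSA. Incubated with rat or human liver microsomes at 0.33 mg/mL in 0.1 M Tris-HCl, pH 7.4, with 5 mM MgCl₂ and 1 mM NADPH, at 37 °C. Samples at 0, 7, 17, 30 and 60 min quenched with cold methanol and analysed by LC-MS/MS. Half-life, Cl_int and MF% derived as previously described.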
# [17] = target: hERG (KCNH2) potassium channel (Homo sapiens, UniProt Q12809); assay: Inhibition of hERG potassium channel assessed as maximum inhibition rate at 40 uM at -80 mV holding potential incubated for 120 seconds by whole cell-automated voltage clamp analysis assay relative to control; assay type: toxicity; settings: time 120 sec; procedure, shortened: as §4
# [18] = Metabolic stability in human liver microsome assessed as intrinsic clearance at 0.1 uM in presence of NADPH incubated upto 60 mins by LC-MS/MS analysis; assay type: ADME; settings: microsomes, 1 h; procedure, shortened: as §5
# [19] = MRT in Sprague-Dawley rat at 4 mg/kg, iv measured upto 24 hrs by LC-MS/MS analysis; assay type: ADME, organism-based; settings: in vivo; procedure, shortened: as §3
# Pseudomonas aeruginosa [20] = assay: Antibacterial activity against wild type Pseudomonas aeruginosa ATCC 27853 assessed as reduction in bacterial growth incubated for 18 to 20 hrs by CLSI based microdilution method; assay type: functional; settings: time 18-20 hrs; procedure, shortened: as §2
# [21] = Metabolic stability in rat liver microsome assessed as metabolic bioavailability at 0.1 uM in presence of NADPH incubated upto 60 mins by LC-MS/MS analysis; assay type: ADME; settings: liver microsomes; procedure, shortened: as §5
# Klebsiella pneumoniae [22] = assay: Antibacterial activity agains wild type Klebsiella pneumoniae ATCC BAA-2470 assessed as reduction in bacterial growth incubated for 18 to 20 hrs by CLSI based microdilution method; assay type: functional; settings: time 18-20 hrs; procedure, shortened: as §1
# [23] = Metabolic stability in human liver microsome assessed as metabolic bioavailability at 0.1 uM in presence of NADPH incubated upto 60 mins by LC-MS/MS analysis; assay type: ADME; settings: liver microsomes; procedure, shortened: as §5
# Escherichia coli [24] = assay: Antibacterial activity against multidrug resistant wild type Escherichia coli NCTC 13353 assessed as reduction in bacterial growth incubated for 18 to 20 hrs by CLSI based microdilution method; assay type: functional; settings: time 18-20 hrs; procedure, shortened: as §1
# [25] = Metabolic stability in rat liver microsome assessed as elimination half life at 0.1 uM in presence of NADPH incubated upto 60 mins by LC-MS/MS analysis; assay type: ADME; settings: liver microsomes, read-out: beta t1/2; procedure, shortened: as §5
# [26] = Metabolic stability in human liver microsome assessed as elimination half life at 0.1 uM in presence of NADPH incubated upto 60 mins by LC-MS/MS analysis; assay type: ADME; settings: liver microsomes, read-out: beta t1/2; procedure, shortened: as §5
# Acinetobacter baumannii [27] = assay: Antibacterial activity agains OXA23-producing multidrug resistant Acinetobacter baumannii assessed as reduction in bacterial growth incubated for 18 to 20 hrs by CLSI based microdilution method; assay type: functional; settings: time 18-20 hrs; procedure, shortened: as §1
# [28] = Clearance in Sprague-Dawley rat at 4 mg/kg, iv measured upto 24 hrs by LC-MS/MS analysis; assay type: ADME, organism-based; settings: in vivo; procedure, shortened: as §3
# Klebsiella pneumoniae [29] = assay: Antibacterial activity against KPC2-producing multidrug resistant Klebsiella pneumoniae assessed as reduction in bacterial growth incubated for 18 to 20 hrs by CLSI based microdilution method; assay type: functional; settings: time 18-20 hrs; procedure, shortened: as §1
# [30] = AUC (0 to infinity) in Sprague-Dawley rat at 4 mg/kg, iv measured upto 24 hrs by LC-MS/MS analysis; assay type: ADME, organism-based; design: time < 24 hrs, dose 4 mg/kg, route iv; settings: in vivo; procedure, shortened: as §3
# hERG (KCNH2) potassium channel, sequence (Q12809 whole entry): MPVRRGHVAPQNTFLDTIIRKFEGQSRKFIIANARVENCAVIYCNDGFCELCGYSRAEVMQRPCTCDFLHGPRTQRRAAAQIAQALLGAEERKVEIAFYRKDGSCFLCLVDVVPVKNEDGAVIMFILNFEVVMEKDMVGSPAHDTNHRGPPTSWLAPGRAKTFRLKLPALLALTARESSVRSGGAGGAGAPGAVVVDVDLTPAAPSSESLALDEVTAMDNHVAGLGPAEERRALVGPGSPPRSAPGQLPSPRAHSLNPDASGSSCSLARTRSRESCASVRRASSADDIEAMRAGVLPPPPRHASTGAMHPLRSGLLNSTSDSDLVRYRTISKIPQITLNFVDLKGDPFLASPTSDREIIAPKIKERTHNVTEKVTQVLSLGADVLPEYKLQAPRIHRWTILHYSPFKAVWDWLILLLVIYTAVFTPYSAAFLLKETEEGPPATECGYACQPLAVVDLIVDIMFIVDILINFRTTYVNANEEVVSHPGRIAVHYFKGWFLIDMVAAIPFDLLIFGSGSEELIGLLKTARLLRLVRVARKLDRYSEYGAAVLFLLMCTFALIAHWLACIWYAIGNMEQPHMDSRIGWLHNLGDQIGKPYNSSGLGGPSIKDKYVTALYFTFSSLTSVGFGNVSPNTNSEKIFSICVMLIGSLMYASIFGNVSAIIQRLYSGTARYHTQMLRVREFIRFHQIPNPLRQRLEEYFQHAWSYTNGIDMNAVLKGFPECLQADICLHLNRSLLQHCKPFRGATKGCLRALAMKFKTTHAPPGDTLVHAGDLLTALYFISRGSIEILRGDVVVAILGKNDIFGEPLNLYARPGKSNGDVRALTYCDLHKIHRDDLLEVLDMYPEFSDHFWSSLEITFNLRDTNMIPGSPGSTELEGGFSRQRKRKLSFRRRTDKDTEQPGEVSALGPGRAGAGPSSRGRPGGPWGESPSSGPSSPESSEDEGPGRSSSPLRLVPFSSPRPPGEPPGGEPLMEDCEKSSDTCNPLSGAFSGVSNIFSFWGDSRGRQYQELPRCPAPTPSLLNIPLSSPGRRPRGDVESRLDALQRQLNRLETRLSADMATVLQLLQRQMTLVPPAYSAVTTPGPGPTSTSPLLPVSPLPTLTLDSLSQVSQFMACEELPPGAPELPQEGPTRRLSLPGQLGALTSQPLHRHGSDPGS
# Voltage-gated inwardly rectifying potassium channel KCNH2, sequence (Q12809 whole entry): as above
compound,measurement,setting,value
CNc1cc(F)cc2c1[nH]c1nc(Oc3cnc(C)nc3)nc(N3CCC(=CCN)CC3)c12,MIC,[1],0.25 mg/L
same,MIC,Staphylococcus aureus [2],1 mg/L
same,MIC,Escherichia coli [3],8 mg/L
same,MIC,Pseudomonas aeruginosa [4],≥ 16 mg/L
same,MIC,[5],0.25 mg/L
same,MIC,Staphylococcus aureus [6],0.5 mg/L
same,MIC,Escherichia coli [7],> 2 mg/L
CNc1cc(F)cc2c1[nH]c1nc(Oc3cnc(C)nc3)nc(N3CC(=CCN)C3)c12,MIC,[1],0.25 mg/L
same,MIC,Staphylococcus aureus [2],0.5 mg/L
same,MIC,Escherichia coli [3],8 mg/L
same,MIC,Pseudomonas aeruginosa [4],≥ 16 mg/L
same,MIC,[5],0.25 mg/L
same,MIC,Staphylococcus aureus [6],0.5 mg/L
same,MIC,Escherichia coli [7],0.5 mg/L
CNc1cc(F)cc2c1[nH]c1nc(Oc3cnc(C)nc3)nc(N3CC(=C(C)C(C)N)C3)c12 (racemic),Vd,[8],12.3 L/kg
same,MIC,[1],< 0.008 mg/L
same,MIC,Pseudomonas aeruginosa [9],4 mg/L
same,MIC,Staphylococcus aureus [2],< 0.008 mg/L
same,MIC,Klebsiella pneumoniae [10],8 mg/L
same,MIC,Escherichia coli [3],0.5 mg/L
same,MIC,Escherichia coli [11],0.5 mg/L
same,half-life,[12],5.7 h
same,MIC,Acinetobacter baumannii [13],0.5 mg/L
same,MIC,Escherichia coli [14],0.5 mg/L
same,MIC,Pseudomonas aeruginosa [4],1 mg/L
same,IC50,[15],> 40 µM
same,CLH,[16],126 mL/min/g
same,"inhibition at 2 min, 40 µM",[17],37%
same,CLH,[18],4.25 mL/min/g
same,MRT,[19],4.7 h
same,MIC,Pseudomonas aeruginosa [20],2 mg/L
same,"Fh at 1 h, 0.1 µM",[21],26.1%
same,MIC,Klebsiella pneumoniae [22],2 mg/L
same,"Fh at 1 h, 0.1 µM",[23],82.2%
same,MIC,Escherichia coli [24],0.25 mg/L
same,half-life at 0.1 µM,[25],0.278 h
same,MIC,Escherichia coli [7],0.25 mg/L
same,half-life at 0.1 µM,[26],8.23 h
same,MIC,Acinetobacter baumannii [27],0.25 mg/L
same,clearance,[28],2.65 L/h/kg
same,MIC,Klebsiella pneumoniae [29],2 mg/L
same,AUC(0-inf),[30],1.51 µg·h/mL

# — ChEMBL document CHEMBL5096186, “Design, Synthesis, and Biological Evaluation of Novel Pyrimido[4,5-b]indole Derivatives Against Gram-Negative Multidrug-Resistant Pathogens” (J Med Chem, 2021)
